Experimental data taken from ChEMBL document CHEMBL4325852, “Design, synthesis, and discovery of ocotillol-type amide derivatives as orally available modulators of P-glycoprotein-mediated multidrug resistance” (Eur J Med Chem, 2019).
Activity calls are given as the source filed them. The calls are words filed in the database; no cut-off is given here.

Assays:
[1] = biological target: T1, ATP-dependent translocase ABCB1 (Homo sapiens, UniProt P08183); assay: Reversal of P-gp-mediated multidrug resistance in human KBV cells assessed as potentiation of paclitaxel-induced cytotoxicity by measuring decrease in paclitaxel IC50 at 5 uM after 72 hrs by MTT assay relative to paclitaxel alone; format: cell-based
[2] = Cytotoxicity against human KBV cells assessed as cell survival at 10 uM after 72 hrs by MTT assay relative to control; format: cell-based; conditions: read-out: Survival
Procedure, shortened: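 KBV (Pgp-overexpressing MDR line) grown in DMEM/10% FCS, kept in 10 nM paclitaxel; seeded, compound (DMSO stock) added next day, 72 h; MTT 2 h, formazan in DMSO, A570 gives survival vs DMSO solvent control; n = 1-3 independent experiments, mean ± SD.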

[3] = biological target: T1, ATP-dependent translocase ABCB1; assay: Reversal of P-gp-mediated multidrug resistance in human KBV cells assessed as potentiation of paclitaxel-induced cytotoxicity by measuring cell survival at 5 uM after 72 hrs by MTT assay (reference value: 104 +/- 8%); format: cell-based
[4] = biological target: T1, ATP-dependent translocase ABCB1; assay: Reversal of P-gp-mediated multidrug resistance in human KBV cells assessed as potentiation of paclitaxel-induced cytotoxicity by measuring cell survival at 10 uM after 72 hrs by MTT assay (reference value: 104 +/- 8%); format: cell-based
[5] = biological target: T1, ATP-dependent translocase ABCB1; assay: Reversal of P-gp-mediated multidrug resistance in human KBV cells assessed as potentiation of paclitaxel-induced cytotoxicity by measuring decrease in paclitaxel IC50 at 10 uM after 72 hrs by MTT assay relative to paclitaxel alone; format: cell-based
[6] = Cell cycle arrest in human KBV cells assessed as accumulation at S phase at 10 uM after 24 hrs by propidium iodide staining based flow cytometry (reference value: 10.03 +/- 0.75%); format: ADME
Procedure, shortened: (§1)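 KBV cells (grown in DMEM with 10% fetal calf serum and penicillin/streptomycin, with 10 nM paclitaxel added to maintain resistance) seeded at 3×10^5 per well and cultured 24 h. Test compound added, with or without paclitaxel 0.1 μM, for 24 h. Cells fixed in 70% ethanol overnight at –20 °C, stained 30 min with PI plus RNase A, and analysed by flow cytometry; mean ± SD, n = 3.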

[7] = Cell cycle arrest in human KBV cells assessed as accumulation at G0/G1 phase at 10 uM after 24 hrs by propidium iodide staining based flow cytometry (reference value: 70.35 +/- 0.79%); format: ADME; procedure, shortened: as §1
[8] = Cell cycle arrest in human KBV cells assessed as accumulation at G2/M phase at 10 uM after 24 hrs by propidium iodide staining based flow cytometry (reference value: 19.62 +/- 1.54%); format: ADME; procedure, shortened: as §1
[9] = Cell cycle arrest in human KBV cells assessed as accumulation at sub-G1 phase at 10 uM after 24 hrs by propidium iodide staining based flow cytometry (reference value: 2.21 +/- 1.02%); format: ADME; procedure, shortened: as §1
[10] = biological target: T1, ATP-dependent translocase ABCB1; assay: Reversal of P-gp-mediated multidrug resistance in human KBV cells assessed as potentiation of paclitaxel-induced cell cycle arrest by measuring accumulation at G2/M phase at 5 uM after 24 hrs by propidium iodide staining based flow cytometry (reference value: 16.35 +/- 2.02%); procedure, shortened: as §1
[11] = biological target: T1, ATP-dependent translocase ABCB1; assay: Stimulation of P-gp ATPase activity (unknown origin) assessed as increase in ATP consumption preincubated for 5 mins followed by Mg-ATP addition measured after 40 mins by ATP-Glo luminescence assay relative to control
[12] = biological target: T1, ATP-dependent translocase ABCB1; assay: Reversal of P-gp-mediated multidrug resistance in human KBV cells assessed as potentiation of paclitaxel-induced cell cycle arrest by measuring accumulation at S phase at 5 uM after 24 hrs by propidium iodide staining based flow cytometry (reference value: 12.54 +/- 4.01%); procedure, shortened: as §1
[13] = Potentiation of paclitaxel-induced antitumor activity against human KBV cells xenografted in Balb/c nude mouse assessed as tumor growth inhibition at 10 mg/kg, po via gavage for 2 weeks cotreated with 30 mg/kg, ip paclitaxel (reference value: 17.9%); format: functional
P-gp (ABCB1) ATPase = P-gp (ABCB1) ATPase (Homo sapiens, UniProt P08183); assay: Stimulation of P-gp ATPase activity (unknown origin) at 0.5 mM preincubated for 5 mins followed by Mg-ATP addition measured after 40 mins by ATP-Glo luminescence assay relative to control; conditions: read-out: FC
[14] = biological target: T1, ATP-dependent translocase ABCB1; assay: Reversal of P-gp-mediated multidrug resistance in human KBV cells assessed as potentiation of paclitaxel-induced cell cycle arrest by measuring accumulation at G0/G1 phase at 5 uM after 24 hrs by propidium iodide staining based flow cytometry (reference value: 71.11 +/- 2%); procedure, shortened: as §1
[15] = Toxicity in Balb/c nude mouse xenografted with human KBV cells assessed as body weight at 10 mg/kg, po via gavage for 2 weeks cotreated with 30 mg/kg, ip paclitaxel (reference value: 19.84 to 20.62 g); format: organism-based; conditions: in vivo, 336 h
[16] = biological target: T1, ATP-dependent translocase ABCB1; assay: Inhibition of P-gp-mediated Rh-123 efflux in human KBV cells assessed as Rh-123 accumulation preincubated for 2 hrs followed by Rh-123 addition measured after 30 mins by flow cytometry; format: cell-based; conditions: 0.5 h
Procedure, shortened: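 KBV cells treated with or without compound for 2 h at the indicated concentrations, then loaded with 10 μM Rhodamine123 for 30 min. Cells harvested, washed three times in PBS and analysed by flow cytometry.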

Homo sapiens = species on record: Homo sapiens; assay: Downregulation of P-gp protein expression in human KBV cells by western blot analysis; format: functional, cell-based
[17] = Toxicity in Balb/c nude mouse xenografted with human KBV cells assessed as body weight at 10 mg/kg, po via gavage for 2 weeks (reference value: 19.84 to 20.62 g); format: organism-based; conditions: in vivo, 336 h
[18] = biological target: T1, ATP-dependent translocase ABCB1; assay: Reversal of P-gp-mediated multidrug resistance in human KBV cells assessed as potentiation of paclitaxel-induced cell cycle arrest by measuring accumulation at sub-G1 phase at 5 uM after 24 hrs by propidium iodide staining based flow cytometry (reference value: 2.29 +/- 0.39%); procedure, shortened: as §1
[19] = Cytotoxicity against human KBV cells xenografted in Balb/c nude mouse assessed as tumor growth inhibition at 10 mg/kg, po via gavage for 2 weeks relative to control; format: organism-based; conditions: in vivo, 336 h

T1 sequence (P08183 whole entry): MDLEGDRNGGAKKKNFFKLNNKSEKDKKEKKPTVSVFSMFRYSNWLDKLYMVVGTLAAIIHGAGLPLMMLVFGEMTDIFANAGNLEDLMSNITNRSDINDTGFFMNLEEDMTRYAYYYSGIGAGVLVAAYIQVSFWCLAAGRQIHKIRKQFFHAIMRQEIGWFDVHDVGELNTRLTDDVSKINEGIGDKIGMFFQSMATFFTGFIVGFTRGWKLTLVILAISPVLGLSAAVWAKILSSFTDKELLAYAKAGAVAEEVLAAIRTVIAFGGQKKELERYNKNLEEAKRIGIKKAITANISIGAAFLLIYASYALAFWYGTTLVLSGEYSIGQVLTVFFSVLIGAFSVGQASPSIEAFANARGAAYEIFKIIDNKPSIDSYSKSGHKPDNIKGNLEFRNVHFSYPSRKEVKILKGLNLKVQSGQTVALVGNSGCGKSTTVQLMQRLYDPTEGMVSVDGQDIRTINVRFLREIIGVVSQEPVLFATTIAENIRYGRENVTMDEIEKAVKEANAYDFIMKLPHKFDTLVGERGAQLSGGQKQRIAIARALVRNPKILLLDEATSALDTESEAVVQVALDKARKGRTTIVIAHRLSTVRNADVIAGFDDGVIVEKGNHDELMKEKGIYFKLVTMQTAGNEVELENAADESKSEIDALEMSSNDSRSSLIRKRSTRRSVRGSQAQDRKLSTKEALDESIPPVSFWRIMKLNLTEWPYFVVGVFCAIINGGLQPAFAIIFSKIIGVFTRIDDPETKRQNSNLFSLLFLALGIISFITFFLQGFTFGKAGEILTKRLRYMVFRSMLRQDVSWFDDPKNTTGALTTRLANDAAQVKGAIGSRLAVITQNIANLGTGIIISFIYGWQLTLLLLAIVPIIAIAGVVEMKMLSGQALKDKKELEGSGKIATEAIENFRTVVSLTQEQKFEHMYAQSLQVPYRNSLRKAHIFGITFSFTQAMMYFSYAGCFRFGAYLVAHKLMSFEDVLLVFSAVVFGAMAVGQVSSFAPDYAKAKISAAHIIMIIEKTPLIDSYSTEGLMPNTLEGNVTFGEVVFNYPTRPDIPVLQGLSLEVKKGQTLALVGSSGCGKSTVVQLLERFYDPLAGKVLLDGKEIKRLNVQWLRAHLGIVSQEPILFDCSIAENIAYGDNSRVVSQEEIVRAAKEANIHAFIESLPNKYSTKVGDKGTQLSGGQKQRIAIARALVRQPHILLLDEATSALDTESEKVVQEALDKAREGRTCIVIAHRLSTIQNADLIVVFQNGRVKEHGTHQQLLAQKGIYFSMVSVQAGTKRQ
Sequence of P-gp (ABCB1) ATPase (P08183 whole entry): as above

Row | SMILES | fold change (FC) [1] | viability at 72 h, 10 µM [2] [%] | Survival [3] [%] | Survival [4] [%] | fold change (FC) [5] | Activity [6] [%] | Activity [7] [%] | Activity [8] [%] | Activity [9] [%] | other results
1 | CC(C)(O)[C@H]1CC[C@@](C)([C@H]2CC[C@]3(C)[C@@H]2[C@H](O)C[C@@H]2[C@@]4(C)CC[C@H](N)C(C)(C)[C@@H]4CC[C@]23C)O1 | 10 | 125 | 72 | 43 | 28.11 |  |  |  |  | 
2 | COc1ccc(CCN(C)CCCC(C#N)(c2ccc(OC)c(OC)c2)C(C)C)cc1OC (stereo unspecified) |  |  |  | 43 |  | 9.99 | 68.09 | 21.92 | 2.25 | 
3 | CC(C)(C)OC(=O)NCCCCCC(=O)N[C@H]1CC[C@]2(C)[C@H]3C[C@@H](O)[C@@H]4[C@@H]([C@]5(C)CC[C@H](C(C)(C)O)O5)CC[C@@]4(C)[C@]3(C)CC[C@H]2C1(C)C | 27.97 | 128 | 46 | 34 | 47.85 | 9.22 | 73.29 | 17.49 | 2.35 | Activity [10]: 39.43%; Activity [11]: Dose-dependent effect; Activity [12]: 16.05%; TGI [13]: 53.73%; fold induction at 40 min, 500 µM (P-gp (ABCB1) ATPase): 6.03; Activity [14]: 44.52%; Activity [15]: 15.98 g; inhibition (INH) [16]: Dose-dependent effect; Activity (Homo sapiens): inactive; Activity [17]: 21.85 g; Activity [18]: 43.12%; TGI [19]: 10.45%
